Test results published in ChEMBL document CHEMBL1141391 (J Med Chem, 2007).

Legend:
1A9/ptx-10 [1] = assay: Inhibition of growth in paclitaxel resistant 1A9-PTX10 F-beta-270V mutant cell line after 72 hrs by SRB assay; assay type: functional, cell-based; settings: Homo sapiens, 1A9/ptx-10, 72 h
A2780 = assay: Cytotoxicity against A2780 cell line; assay type: cell-based; settings: Homo sapiens
1A9 [2] = assay: Inhibition of growth in 1A9 cell line after 72 hrs; assay type: functional, cell-based; settings: Homo sapiens, 1A9, 72 h
Tubulin (Homo sapiens) = Tubulin (Homo sapiens) (UniProt P68371+Q9H4B7+P0DPH7+P68366+Q13509+Q71U36+P04350+Q3ZCM7+P07437+P68363+Q9BQE3+Q6PEY2+Q13885+Q9BVA1+Q9BUF5); assay: Induction of GTP-tubulin polymerization; assay type: protein-complex assay
Procedure, shortened: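 ED50 for induction of tubulin assembly, read by light scattering at 350 nm or by fluorescence in a 96-well format. GTP-tubulin was used unless otherwise stated. Some samples were run with GDP-tubulin and normalized to the GTP-tubulin scale. Some values are single determinations.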

[3] = Inhibition of growth in epothilone A resistant 1A9-A8 T-beta-274I mutant cell line after 72 hrs by SRB assay; assay type: functional, cell-based; settings: Homo sapiens, 1A9, 72 h
1A9/ptx-10 [4] = assay: Relative resistance, IC50 for 1A9-PTX10 F-beta-270V mutant/IC50 for 1A9; assay type: functional, Homo sapiens
1A9 [5] = assay: Relative resistance, IC50 for 1A9-A8 A8 T-beta-274I mutant/IC50 for 1A9; assay type: functional, Homo sapiens
PC-3 = assay: Cytotoxicity against PC3 cell line by MTT assay; assay type: cell-based; settings: Homo sapiens

Structure (SMILES) | ED50 (Tubulin (Homo sapiens)) [nM] | IC50 (1A9/ptx-10 [1]) [nM] | IC50 (A2780) [nM] | IC50 (1A9 [2]) [nM] | IC50 [3] [nM] | Ratio IC50 (1A9/ptx-10 [4]) | Ratio IC50 (1A9 [5]) | IC50 (PC-3) [nM]
CC(=O)O[C@H]1C(=O)[C@]2(C)C(O)C[C@H]3OC[C@]34OC(=O)/C=C\Cc3ccccc3[C@H](NC(=O)c3ccccc3)[C@@H](O)C(=O)O[C@H]3C[C@@](O)([C@@H](OC(=O)c5ccccc5)[C@H]42)C(C)(C)C1=C3C (some centres not stated) | 300 | 0.13 | 0.3 | 0.32 | 0.27 | 1.8 | 0.84 | 2.5
C=CCCC(=O)O[C@@]12CO[C@@H]1C[C@H](O)[C@@]1(C)C(=O)[C@H](OC(C)=O)C3=C(C)[C@@H](OC(=O)[C@H](O)[C@@H](NC(=O)c4ccccc4)c4ccccc4OCC=C)C[C@@](O)([C@@H](OC(=O)c4ccccc4)[C@H]21)C3(C)C | 420 | 65 | 770 | 1.8 | 148 | 18 | 82 | 128
CC(=O)O[C@H]1C(=O)[C@@]2(C)[C@@H]3[C@H](OC(=O)c4ccccc4)[C@]4(O)C[C@H](OC(=O)[C@H](O)[C@@H](NC(=O)c5ccccc5)c5cccc(c5)OC/C=C/CCC(=O)O[C@]35CO[C@@H]5C[C@@H]2O)C(C)=C1C4(C)C | – | 196 | 650 | 24.6 | > 300 | 6.3 | >12 | –
C=CCCC(=O)O[C@@]12CO[C@@H]1C[C@H](O)[C@@]1(C)C(=O)[C@H](OC(C)=O)C3=C(C)[C@@H](OC(=O)[C@H](O)[C@@H](NC(=O)c4ccccc4)c4cccc(C=C)c4)C[C@@](O)([C@@H](OC(=O)c4ccccc4)[C@H]21)C3(C)C | 490 | 42 | 350 | 13.7 | 137 | 5.5 | 10 | 55
CC(=O)O[C@H]1C(=O)[C@@]2(C)[C@@H]3[C@H](OC(=O)c4ccccc4)[C@]4(O)C[C@H](OC(=O)[C@H](O)[C@@H](NC(=O)c5ccccc5)c5ccccc5OCCCC(=O)O[C@]35CO[C@@H]5C[C@@H]2O)C(C)=C1C4(C)C | 830 | 35.9 | 18.5 | 18.9 | 66.5 | 1.8 | 3.5 | 50
CC(=O)O[C@H]1C(=O)[C@@]2(C)[C@@H]3[C@H](OC(=O)c4ccccc4)[C@]4(O)C[C@H](OC(=O)[C@H](O)[C@@H](NC(=O)c5ccccc5)c5ccccc5CCCC(=O)O[C@]35CO[C@@H]5C[C@@H]2O)C(C)=C1C4(C)C | 210 | 1.03 | 0.5 | 0.07 | 0.44 | 12 | 6.3 | 2.4
C=CCOc1cccc([C@H](NC(=O)c2ccccc2)[C@@H](O)C(=O)O[C@H]2C[C@@]3(O)[C@@H](OC(=O)c4ccccc4)[C@@H]4[C@]5(OC(=O)C=C)CO[C@@H]5C[C@H](O)[C@@]4(C)C(=O)[C@H](OC(C)=O)C(=C2C)C3(C)C)c1 | 1000 | – | 1900 | – | – | – | – | 550

Further lines, with some results ahead:

ED50 (Tubulin (Homo sapiens)) [nM] | Structure (SMILES) | IC50 (1A9/ptx-10 [1]) [nM] | IC50 (A2780) [nM] | IC50 (1A9 [2]) [nM] | IC50 [3] [nM] | Ratio IC50 (1A9/ptx-10 [4]) | Ratio IC50 (1A9 [5]) | IC50 (PC-3) [nM]
500 | CC(=O)O[C@H]1C(=O)[C@@]2(C)[C@H]([C@H](OC(=O)c3ccccc3)[C@]3(O)C[C@H](OC(=O)[C@H](O)[C@@H](NC(=O)c4ccccc4)c4ccccc4)C(C)=C1C3(C)C)[C@]1(OC(C)=O)CO[C@@H]1C[C@@H]2O [PACLITAXEL] | 157 | – | 4.8 | 21.5 | – | – | 5
1600 | CC(=O)O[C@H]1C(=O)[C@@]2(C)[C@@H]3[C@H](OC(=O)c4ccccc4)[C@]4(O)C[C@H](OC(=O)[C@H](O)[C@@H](NC(=O)c5ccccc5)c5cccc(c5)/C=C/CCC(=O)O[C@]35CO[C@@H]5C[C@@H]2O)C(C)=C1C4(C)C | 157 | 680 | 12.9 | > 300 | 21 | >23 | 34
670 | CC(=O)O[C@H]1C(=O)[C@@]2(C)[C@@H]3[C@H](OC(=O)c4ccccc4)[C@]4(O)C[C@H](OC(=O)[C@H](O)[C@@H](NC(=O)c5ccccc5)c5ccccc5OCC/C=C/C(=O)O[C@]35CO[C@@H]5C[C@@H]2O)C(C)=C1C4(C)C | 157 | 20 | 12.2 | 46.4 | 9.2 | 3.8 | 16
280 | CC(=O)O[C@H]1C(=O)[C@@]2(C)[C@@H]3[C@H](OC(=O)c4ccccc4)[C@]4(O)C[C@H](OC(=O)[C@H](O)[C@@H](NC(=O)c5ccccc5)c5ccccc5OC/C=C\C(=O)O[C@]35CO[C@@H]5C[C@@H]2O)C(C)=C1C4(C)C | 126 | 14.5 | 7 | 26.5 | 17 | 3.8 | 15
220 | COc1cccc(C(=O)O[C@H]2[C@@H]3[C@]45CO[C@@H]4C[C@H](O)[C@@]3(C)C(=O)[C@H](OC(C)=O)C3=C(C)[C@H](C[C@]2(O)C3(C)C)OC(=O)[C@H](O)[C@@H](NC(=O)c2ccccc2)c2ccccc2C/C=C/C(=O)O5)c1 | – | 17.7 | – | – | – | – | 8.2
530 | CC(=O)O[C@H]1C(=O)[C@@]2(C)[C@@H]3[C@H](OC(=O)c4ccccc4)[C@]4(O)C[C@H](OC(=O)[C@H](O)[C@@H](NC(=O)c5ccccc5)c5ccccc5OC/C=C/CCCC(=O)O[C@]35CO[C@@H]5C[C@@H]2O)C(C)=C1C4(C)C | – | 440 | – | – | – | – | 90
230 | CC(=O)O[C@H]1C(=O)[C@@]2(C)[C@@H]3[C@H](OC(=O)c4ccccc4)[C@]4(O)C[C@H](OC(=O)[C@H](O)[C@@H](NC(=O)c5ccccc5)c5ccccc5OCCCCC(=O)O[C@]35CO[C@@H]5C[C@@H]2O)C(C)=C1C4(C)C | – | 28 | – | – | – | – | 13
